# Measurements from different studies.
# Each line is one published result; the experiments were not run side by side.
# Target: Muscarinic acetylcholine receptor M3 (CHRM3, Homo sapiens, UniProt P20309)
# Tested at: 10 µM
Structure (SMILES),observed,technique,inhibition
Clc1ccc2c(C3CCN(CCc4c[nH]c5ccccc45)CC3)c[nH]c2c1,ligand displacement,radioligand,61%
CN1CC[C@@]2(C)c3cc(OC(=O)Nc4ccccc4)ccc3N(C)[C@@H]12,ligand displacement,radioligand,3.1%
Cc1ccccc1Oc1cc(-n2c(=O)cc(C(F)(F)F)[nH]c2=O)c2ccccc2c1Cl,ligand displacement,,-16.2%
CCN(CC)CCCC[C@H](NC(=O)[C@H](CC(C)C)NC(=O)[C@H](C)NC(=O)[C@H](Cc1ccccc1)NC(=O)c1ccc(C(C)(C)C)cc1)C(=O)N[C@@H](CO)C(=O)OC,ligand displacement,radioligand,7%
c1ccc(C(NCCNC(c2ccccc2)c2ccccc2)c2ccccc2)cc1,cell-free assay,,11%
COCc1c(-c2cc3cc(C)cc(OC)c3s2)c2c(N)ncnn2c1CN1CCNC(=O)C1,ligand displacement,radioligand,0%
CC(C)N1CCC[C@H]1CNC(=O)c1cn(C2CCCC2)c(=O)c2c1c1ccccc1n2C,ligand displacement,radioligand,12%
C[C@H](C(=O)N[C@H]1COc2ccccc2[C@@H]1S(C)(=O)=O)c1ccc(F)cc1,cell-free assay,,12%
CCC(=NO)C(C)=Cc1ccc(F)c(C)c1,ligand displacement,,-5.75%
COc1ccc(C(=O)NCc2cc(C(C)C)no2)cc1OC1CCN(C)CC1,ligand displacement,radioligand,26%
